# Compound activity from PubChem.
# The list is not random: actives were taken first. Their share in the collection is about 3.4%.
# TAAR1 antag = human TAAR1 antagonists, primary screen, Fluo-8 calcium fluorescence, CHO RD-HGA16 cells. inhibition, % at 3 µM. antagonist. actives 1.5% (n = 360,000);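 active = inhibition above a per-plate cutoff, the mean inhibition of test compounds on that plate plus 3 SD, cut at about 49% in these data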;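 also: 0% = DMSO plus EC80 beta-PEA response and 100% = DMSO alone without agonist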
# Target sequence (Q96RJ0 whole entry, looked up): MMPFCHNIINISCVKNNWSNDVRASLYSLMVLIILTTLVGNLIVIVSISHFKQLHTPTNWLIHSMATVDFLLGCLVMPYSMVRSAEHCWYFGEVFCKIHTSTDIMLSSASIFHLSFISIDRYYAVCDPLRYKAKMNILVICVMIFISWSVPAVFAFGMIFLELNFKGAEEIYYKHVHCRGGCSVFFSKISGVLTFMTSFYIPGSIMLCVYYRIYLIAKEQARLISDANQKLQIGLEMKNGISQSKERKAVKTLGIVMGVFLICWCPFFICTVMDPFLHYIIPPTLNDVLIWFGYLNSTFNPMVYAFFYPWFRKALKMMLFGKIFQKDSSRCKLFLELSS
#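 System: CHO RD-HGA16 cells bearing hTAAR1. Reagent: EC80 β-phenethylamine stimulus. Schedule: seeding 17-24 h prior, 75-min 37 °C, 30-min RT dye loading. Signal: Fluo-8 intracellular calcium dye fluorescence, real-time kinetic reads. Read-out: % inhibition from peak post-agonist over basal fluorescence ratio. Benchmarks: vehicle wells and EC80 agonist wells. Replicates: n of 1.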
# CHRM1 PAM = human M1 muscarinic receptor positive allosteric modulators, primary screen, CHO-K1 cells, Fluo-8 calcium fluorescence, 1536-well | Muscarinic acetylcholine receptor M1 (Homo sapiens), P11229 | CHO-K1 hM1, ACh EC20; 0% = ACh EC20, 100% = maximal ACh | activation, % at 3 µM | actives 0.088% (n = 360,000) | AID 588819, 2011; in the data active = activation above about 19%, passing the limit was not always enough
# TAAR1 ag = human TAAR1 agonists, primary screen, Fluo-8 calcium fluorescence, CHO RD-HGA16 cells; vehicle wells 0%, saturating PEA agonist 100%; activation, % at 3 µM; actives 0.99% (n = 360,000);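 active = activation above the mean activation of all test compounds in the run plus 3 SD, cut at about 38% in these data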
#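 test system = CHO RD-HGA16 cells carrying human TAAR1 plus Gα16 | schedule = 17-24 h seeding, 75 min 37 °C dye, 30 min RT | compound dosing = 3 µM single concentration | control set = DMSO and PEA EC100 | replicates = n 1 | signal = Fluo-8 fluorescence, 5 s baseline then 140 s kinetic read | measure = percent activation vs PEA EC100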
# M1 ag = human M1 muscarinic receptor agonists, primary screen, Fluo-8 calcium fluorescence, CHO-K1 cells, HTS; activation, % at 3 µM; actives 0.33% (n = 360,000); CHO-K1 hM1, agonist mode; 0% DMSO, 100% acetylcholine EC100; AID 588814, 2011; Muscarinic acetylcholine receptor M1 (Homo sapiens), P11229;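 active = activation above the run's mean compound activation plus 3 SD, cut at about 16% in these data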;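 also: peak over basal fluorescence ratio within a 140 s kinetic read after compound addition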
# CHRM1 antagonist = human M1 muscarinic receptor antagonists, primary screen, CHO-K1 cells, Fluo-8 calcium fluorescence, 1536-well. inhibition, % at 3 µM. CHO-K1 hM1, ACh EC80 antagonist. actives 1.3% (n = 360,000);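 active = percent inhibition above its own plate's cutoff, namely the mean of that plate's compound wells plus 3 SD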;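 also: peak over basal fluorescence ratio during 140 s after agonist addition; 0% = ACh EC80 plus DMSO and 100% = DMSO alone without agonist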
# nonsel antag count = nonselective antagonists in TAAR1 counter-screen cells, counter-screen for hTAAR1 antagonist project, cell-based, fluorescence, calcium; actives 77% (n = 2,400); counterscreen cell line, antagonist mode; shares compounds with TAAR1 antag; AID 651780, 2012; inhibition, % at 3 µM; in the data active = inhibition above about 22%;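 also: CHO-Ga16 host cells stimulated with ATP at an EC80 level; 0% = agonist EC80 plus vehicle and 100% = vehicle without agonist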
# TAAR1 antag conf = human TAAR1 antagonists, retest of hits, confirmation, cell-based, fluorescence; shares compounds with TAAR1 antag; TAAR1-expressing cells, fluorescence antagonist read-out; inhibition, % at 3 µM; actives 40% (n = 2,400); in the data active = inhibition above about 49%;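 also: CHO-Ga16 host cells challenged with agonist PEA near its EC80; 0% = agonist at EC80 plus vehicle and 100% = vehicle with no agonist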
# Ga16 nonsel ag = calcium activation in Ga16-expressing cells, counter-screen for TAAR1 antagonist project, cell-based, fluorescence. AID 651953, 2012. shares compounds with TAAR1 antag. agonist counterscreen. activation, % at 3 µM. actives 18% (n = 2,400); in the data active = activation above about 12%;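 also: 0% = vehicle wells and 100% = saturating stimulus response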
# TAAR1 ag count = TAAR1 activation by candidate antagonists – cell-based, fluorescence, counter-screen for TAAR1 antagonist project | shares compounds with TAAR1 antag | hTAAR1 cell line, agonist mode | activation, % at 3 µM | actives 2% (n = 2,400); in the data active = activation above about 37%;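 also: CHO cells stably expressing TAAR1 with calcium dye readout; 0% = DMSO vehicle and 100% = full agonist response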
# Starred values were filed as active, the others as inactive; · = no result given.
SMILES,TAAR1 antag,CHRM1 PAM,TAAR1 ag,M1 ag,CHRM1 antagonist,nonsel antag count,TAAR1 antag conf,Ga16 nonsel ag,TAAR1 ag count
CCc1nc2ccc(C(=O)N(C)Cc3ccccc3)cn2c1N(C)CCCc1ccccc1,6,-17,1,-8,14,·,·,·,·
O=C(c1ccncc1)c1ccc(N2CCN(C3CC(=O)N(Cc4cccs4)C3=O)CC2)cc1 (stereo unspecified),58*,-6,16,3,-3,36*,50*,14*,11
Cc1ccccc1-n1nnnc1SCc1csc(-c2ccccc2)n1,70*,-4,16,-2,3,28*,43,7,7
C[C@@H]1CN([C@H](C)CO)C(=O)CCCn2nncc2CO[C@H]1CN(C)C(=O)Nc1ccc2c(c1)OCCO2,-16,·,0,·,·,·,·,·,·
COc1ccc(/C=C2/SC(=O)N(NS(=O)(=O)c3ccccc3)C2=S)cc1OC,63*,-9,14,-7,-6,29*,42,6,3
COc1ccc(C2=NOC(Cn3nc(C(=O)NCC4CC4)cc3-c3ccccc3)C2)cc1 (stereo unspecified),72*,-10,14,-2,20,34*,49*,6,5
CCCCOCC1CN(CCCC)S(=O)(=O)c2c(cccc2N2CCCC2)O1 (stereo unspecified),-20,·,1,·,·,·,·,·,·
C=CC[C@H](CC(=O)N(CCO)Cc1ccccc1)C(=O)N[C@H](COC(=O)[C@H](CC=C)CC(=O)OC(C)(C)C)Cc1ccccc1,58*,4,11,-3,-8,24*,43,5,3
CCc1nc2ccc(C(=O)N(C)CCCN(C)C)cn2c1N(C=O)CCC(C)C,6,8,-1,3,-25,·,·,·,·
COc1ccc(-n2nc(C(=O)NCC(=O)Nc3cccc(Cl)c3)c3ccccc3c2=O)cc1OC,55*,4,20,0,-8,25*,48,10,11
Cn1cncc1C#Cc1c(-c2ccc(S(C)(=O)=O)cc2)sc2ccccc12,61*,2,11,-1,-1,32*,35,6,1
CSc1ccc(Cn2c(C)c(C(=O)NCc3ccc(Cl)c(Cl)c3)sc2=O)cc1,19,-4,1,-2,5,·,·,·,·
O=[N+]([O-])c1cccc(I)c1,16,·,0,·,·,·,·,·,·
O=C(COc1ccccc1-c1ccccc1)NCCN1C(=O)S/C(=C\c2cccnc2)C1=O,70*,-6,11,-1,-3,39*,46,12*,9
CCOC(=O)Cn1c(=O)oc2cc(S(=O)(=O)N(C)Cc3ccccc3)ccc21,65*,-12,16,0,13,19,47,11,11
C=CC[C@@H](CC(=O)N(CCO)Cc1ccccc1)C(=O)N[C@@H](COC(=O)[C@@H](CC=C)Cc1ccc(F)cc1)Cc1c[nH]c2ccccc12,17,0,7,-3,4,·,·,·,·
CCOC(=O)c1cc2c(N)c(C(=O)c3cc(C#N)c(SC)nc3C)sc2nc1C,68*,4,5,2,-7,31*,42,4,1
COc1cc(/C=N/NC(=O)c2cc(-c3c(C)nn(-c4ccccc4)c3C)n[nH]2)ccc1O,54*,3,7,-5,0,27*,41,6,6
Cc1ccc(NC(=O)C(C)c2ccc(-c3ccccc3)c(F)c2)c(C)c1 (stereo unspecified),54*,0,19,0,-1,18,22,3,4
COc1ccc(CC(=O)N(Cc2ccccc2)c2ccccc2)cc1S(=O)(=O)N1CCOCC1,82*,-9,18,2,26*,32*,55*,15*,15
Cc1cc(O)cc(=O)n1-c1ccc(OC(F)F)cc1,-11,·,0,·,·,·,·,·,·
CN(C)c1ccc(Nc2nc(N)c([N+](=O)[O-])c(N3CCOCC3)n2)cc1,54*,-13,14,-6,20,22*,36,7,6
CC1=C(C(=O)N2CCCCCC2)CC(CC(=O)NC2CCCCC2)C(=O)N1Cc1ccc(F)cc1 (stereo unspecified),10,·,-1,·,·,·,·,·,·
N/C(=N\c1nc2ccccc2o1)NC(=O)c1ccccc1NC(=O)c1ccccc1,65*,2,12,-3,2,33*,37,3,-1
O=C(CSC1=NS(=O)(=O)c2cc(F)ccc2N1)Nc1ccccc1,-29,13,1,1,-9,·,·,·,·
SMILES,TAAR1 antag,CHRM1 PAM,TAAR1 ag,M1 ag,CHRM1 antagonist,nonsel antag count,TAAR1 antag conf,Ga16 nonsel ag,TAAR1 ag count
O=C(Nc1cc(Cl)ccc1Cl)c1ccc(OC(=O)c2ccco2)cc1,85*,-1,11,-8,-5,25*,37,3,4
COC(=O)C1=C(C)N(Cc2ccccc2C(F)(F)F)C(=NCc2ccccc2)NC1c1ccc(F)cc1 (stereo unspecified),-2,·,7,·,·,·,·,·,·
Cc1cc(C(=O)COC(=O)c2ccc(NC(=O)CC#N)cc2)c(C)n1C1CC1,-2,4,4,-3,-4,·,·,·,·
CCCCNC(=O)c1nc(-c2cccs2)oc1-c1ccc(Cl)cc1,-29,·,5,·,·,·,·,·,·
O=C(NNC(=O)c1cc(S(=O)(=O)N2CCOCC2)ccc1Cl)c1ccc(F)cc1,0,-1,0,-3,-6,·,·,·,·
O=C(O)CC/C(=C\c1cc([N+](=O)[O-])ccc1Cl)c1nc2ccccc2s1,-17,1,-2,-2,-7,·,·,·,·
